From ChEMBL document CHEMBL1629545, “A morpholino oligomer targeting highly conserved internal ribosome entry site sequence is able to inhibit multiple species of picornavirus” (Antimicrob Agents Chemother, 2008) come the findings set out here.

The test system of one data set is HeLa. Put plainly: Cytotoxicity against human HeLa cells at 1 to 10 uM after 24 hrs by MTS assay. It counts as cell-based. The method, boiled down:
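HeLa cells at ~80% confluence, uninfected, exposed to 1–100 μM PPMO or water (mock) in serum-free DMEM-F-12 (1:1) for 24 h. MTS reagent was added for 4 h and absorbance read at 492 nm. Viability was expressed as percent of water-treated cells (set to 100%), averaged over 12 wells.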
In general terms: Formazan colour is commonly taken as a measure of viable cells.

The subject of a further data set is Poliovirus 1. Put plainly: Antiviral activity against Human poliovirus type 1 infected in Human HeLa cells assessed as log reduction in viral titer at 5 uM measured after 24 hrs post infection by plaque assay. It is filed as functional, organism-based. The method, boiled down: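 Nearly confluent HeLa cells were infected 1 h with a clinical PV1 isolate (passaged once in Vero and once in HeLa) at MOI 0.05. Inoculum was replaced by medium with 10% calf serum containing PPMO (2.5 or 5 μM) or water, at 37°C. Supernatant titre at 24 h p.i. was measured by plaque assay with 36 h plaque development.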

A further data set concerns rhinovirus B14. Description: Antiviral activity against Human rhinovirus type 14 infected in Human HeLa cell assessed as log reduction in viral titer at 5 uM measured after 48 hrs post infection by plaque assay. It is filed as functional, organism-based. In short, it runs like this:
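HRV14 from an infectious clone was used to infect nearly confluent HeLa cells for 1 h at MOI 0.03. Cells were then kept in 10% calf serum medium with PPMO or water at 34°C. Supernatant titre at 48 h p.i. was measured by plaque assay at 34°C with 72 h plaque development. Two experiments were averaged.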

In a further data set the test system is Vero. Put plainly: Cytotoxicity against African green monkey Vero cells at 10 uM after 24 hrs by MTS assay. It is filed as cell-based. Conditions: chlorocebus sabaeus.
The next data set relates to SK-N-MC. Description: Cytotoxicity against human SK-N-MC cell at 10 uM after 24 hrs by MTS assay. It is filed as cell-based.

Take `Cc1cn([C@H]2CN(P(=O)(OC[C@@H]3CN(P(=O)(OC[C@@H]4CNC[C@H](n5cnc6c(=O)[nH]c(N)nc65)O4)N(C)C)C[C@H](n4cnc5c(N)ncnc54)O3)N(C)C)C[C@@H](COP(=O)(N(C)C)N3C[C@@H](COP(=O)(N(C)C)N4C[C@@H](COP(=O)(N(C)C)N5C[C@@H](COP(=O)(N(C)C)N6C[C@@H](COP(=O)(N(C)C)N7C[C@@H](COP(=O)(N(C)C)N8C[C@@H](COP(=O)(N(C)C)N9C[C@@H](COP(=O)(N(C)C)N%10C[C@@H](COP(=O)(N(C)C)N%11C[C@@H](COP(=O)(N(C)C)N%12C[C@@H](COP(=O)(N(C)C)N%13C[C@@H](COP(=O)(N(C)C)N%14C[C@@H](COP(=O)(N(C)C)N%15C[C@@H](COP(=O)(N(C)C)N%16C[C@@H](COP(=O)(N(C)C)N%17C[C@@H](COP(=O)(N(C)C)N%18C[C@@H](COP(=O)(N(C)C)N%19C[C@@H](COP(=O)(N(C)C)N%20C[C@@H](COP(=O)(N(C)C)N%21C[C@@H](COP(=O)(N(C)C)N%22C[C@@H](COP(=O)(N(C)C)N%23C[C@@H](COP(=O)(N(C)C)N%24CCN(C(=O)[C@H](CS)NC(=O)[C@H](Cc%25ccccc%25)NC(=O)[C@H](Cc%25ccccc%25)NC(=O)[C@H](CCCNC(=N)N)NC(=O)[C@H](CCCNC(=N)N)NC(=O)[C@H](CCCNC(=N)N)NC(=O)[C@H](CCCNC(=N)N)NC(=O)[C@H](CCCNC(=N)N)NC(=O)[C@H](CCCNC(=N)N)NC(=O)[C@H](CCCNC(=N)N)NC(=O)[C@H](CCCNC(=N)N)NC(=O)[C@@H](N)CCCNC(=N)N)CC%24)O[C@@H](n%24cnc%25c(=O)[nH]c(N)nc%25%24)C%23)O[C@@H](n%23cnc%24c(N)ncnc%24%23)C%22)O[C@@H](n%22cnc%23c(=O)[nH]c(N)nc%23%22)C%21)O[C@@H](n%21cnc%22c(N)ncnc%22%21)C%20)O[C@@H](n%20cnc%21c(N)ncnc%21%20)C%19)O[C@@H](n%19cnc%20c(N)ncnc%20%19)C%18)O[C@@H](n%18ccc(N)nc%18=O)C%17)O[C@@H](n%17cnc%18c(N)ncnc%18%17)C%16)O[C@@H](n%16ccc(N)nc%16=O)C%15)O[C@@H](n%15cnc%16c(=O)[nH]c(N)nc%16%15)C%14)O[C@@H](n%14cnc%15c(=O)[nH]c(N)nc%15%14)C%13)O[C@@H](n%13cnc%14c(N)ncnc%14%13)C%12)O[C@@H](n%12ccc(N)nc%12=O)C%11)O[C@@H](n%11cnc%12c(N)ncnc%12%11)C%10)O[C@@H](n%10ccc(N)nc%10=O)C9)O[C@@H](n9ccc(N)nc9=O)C8)O[C@@H](n8ccc(N)nc8=O)C7)O[C@@H](n7cnc8c(N)ncnc87)C6)O[C@@H](n6cnc7c(N)ncnc76)C5)O[C@@H](n5cnc6c(N)ncnc65)C4)O[C@@H](n4cnc5c(=O)[nH]c(N)nc54)C3)O2)c(=O)[nH]c1=O` (stereo not given in full): the Activity result in the data set with HeLa, in the data set with Vero and with SK-N-MC was “Non-toxic” each time. Besides, the FC in the data set with Poliovirus 1 and in the data set with rhinovirus B14 was 2 in each case.
